Bioassay records deposited in PubChem by Johns Hopkins Ion Channel Center.
An excerpt weighted towards active compounds, which were near 3.1% of everything screened.
hERG protect – shields human hERG channel from block by proarrhythmic agents | Q12809 | CHO-hERG, FluxOR thallium flux, dofetilide IC70 present | activation (rescue from dofetilide block), less the hit threshold, % at 10 µM | 310,000 tested, 0.51% active | AID 1511;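 active = activation above the mean of controls blocked by dofetilide plus 5 SD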;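 also: thallium influx through hERG after potassium depolarization seen as dye fluorescence rise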
KCNQ1 block – inhibitors of human KCNQ1 potassium channel; P51787; CHO-K1 KCNQ1, FluxOR thallium flux fluorescence; stronger effect = higher value; B-score at 10 µM; 310,000 tested, 1.3% active; AID 2642;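 active = compounds whose thallium flux B-score, printed positive for inhibition, exceeds three library SD while starting fluorescence stays within three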;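 also: channel opened by potassium depolarization with thallium stimulus after 20 min compound exposure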
KCNK3 block – human KCNK3 channel inhibition, primary screen | O14649 | CHO-KCNK3 thallium flux, FluxOR fluorescence; stronger effect = lower value | B-score at 10 µM | 340,000 tested, 0.84% active | AID 602410;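 active = B-score under library mean minus 4 SD, starting fluorescence ratio at most library mean plus 5 SD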;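 also: more negative B-score means stronger inhibition of thallium flux through KCNK3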
KCNQ1 act – potentiates or activates the human KCNQ1 potassium channel | P51787 | CHO-K1 KCNQ1, thallium flux FluxOR fluorescence; stronger effect = higher value | B-score at 10 µM | 310,000 tested, 0.35% active;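 active = fluorescence ratio B-score, a plate-corrected score, at least three library SD, with initial intensity B-score within 5 SD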
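assay system = CHO-K1 cells stably expressing KCNQ1 | medium = assay buffer, equal DMSO in all wells | timing = 37 °C overnight plating, 90-min dark dye load, 20-min compound pretreatment | measured by = kinetic FluxOR thallium fluorescence, 10-s 1-Hz baseline, 110-s post-stimulus read | measure = fluorescence change relative to baseline, converted to B score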
KCNK9 block – blocks the human KCNK9 two-pore domain potassium channel; HEK293 KCNK9, FluxOR thallium flux fluorescence; stronger effect = lower value; B-score at 10 µM; 310,000 tested, 1.2% active; AID 488922;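 active = ratio B-score over 3 SD below the library mean, with starting fluorescence within 5 SD of its mean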;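 also: negative B-score means less thallium flux so channel inhibition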
KCNK9 block conf – confirmation of human KCNK9 potassium channel inhibitors; 4,900 tested, 43% active; AID 492992; HEK293 KCNK9 cells, FluxOR thallium flux fluorescence; shares compounds with KCNK9 block; inhibition, % at 10 µM;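 active = thallium signal inhibited by more than 5 SD of the compound-free buffer control wells, on both duplicate plates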;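 also: 0% = assay buffer control wells without compound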
Kir21 sel – mouse Kir2.1 off-target activity of KCNK9 modulators. shares compounds with KCNK9 block. Kir2.1 cells, FluxOR thallium flux fluorescence. inhibition, % at 10 µM. 4,900 tested, 4% active. AID 492993;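 active = thallium signal drop more than 5 SD beyond the mean of the no-compound control wells, seen in both duplicate plates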;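 also: signal is fluorescence rise after thallium addition divided by baseline fluorescence; plate controls were assay buffer only for no effect and full block by chlorpromazine control for full effect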
Target sequence (P35561 whole entry, looked up): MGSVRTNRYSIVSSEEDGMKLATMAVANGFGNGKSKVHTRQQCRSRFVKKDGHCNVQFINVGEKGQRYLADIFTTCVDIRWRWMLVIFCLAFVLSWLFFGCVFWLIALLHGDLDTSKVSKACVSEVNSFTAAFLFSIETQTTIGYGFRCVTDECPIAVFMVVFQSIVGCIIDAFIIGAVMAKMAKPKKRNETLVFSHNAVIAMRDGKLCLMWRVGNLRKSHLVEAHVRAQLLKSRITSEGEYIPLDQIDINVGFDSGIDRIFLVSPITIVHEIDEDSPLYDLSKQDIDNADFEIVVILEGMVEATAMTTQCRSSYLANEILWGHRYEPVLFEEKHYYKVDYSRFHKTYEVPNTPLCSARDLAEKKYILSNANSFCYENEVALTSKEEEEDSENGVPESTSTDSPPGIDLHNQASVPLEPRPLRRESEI
HEK293 Tl ctr – second check of KCNK9 modulator effects in non-induced HEK293 cells; shares compounds with KCNK9 block; inhibition, % at 10 µM; 4,900 tested, 40% active; FluxOR thallium flux; AID 492997;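 active = thallium signal drop beyond 5 SD of the untreated control mean, on both duplicate plates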;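 also: plate controls were buffer only IC0 wells for no effect and SID17386958 at its maximal inhibitory level for full effect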
The depositor's hits bear a star; i = inactive; nt = no result shown.

SMILES	hERG protect	KCNQ1 block	KCNK3 block	KCNQ1 act	KCNK9 block	KCNK9 block conf	Kir21 sel	HEK293 Tl ctr
Cc1nnc(NC(=O)C(C)Sc2nnc(-c3ccco3)n2C(C)C)s1 (stereo not given)	-10	i	i	i	i	nt	nt	nt
O=C(N/N=C/c1ccccc1)NC1CCCCC1	-11	i	i	i	i	nt	nt	nt
Cc1ccccc1N1CCN(CCCN2C(=O)CC(=C(c3ccccc3)c3ccccc3)C2=O)CC1	-11	i	i	i	i	i	i	i
Cc1cc(C)cc(NC(=S)N2CCC(C(=O)c3ccc(F)cc3)CC2)c1	nt	nt	i	nt	nt	nt	nt	nt
Cc1ccccc1NC(=O)/C(=C/c1ccccc1)c1ccccc1	-7	i	i	i	i	nt	nt	nt
COc1ccc(O)c(/C=N/Nc2nc(Nc3ccccc3)nc(-n3nc(C)cc3C)n2)c1	-15	10*	i	i	-12*	46%*	i	i
Cc1ccc(NC(=O)COc2ccc(C(=O)c3ccccc3)cc2)c(O)c1	-7	i	i	i	i	nt	nt	nt
Cc1ccccc1C(=O)NC1CCN(CC(=O)Nc2ccccc2Cl)CC1	-6	i	i	i	i	nt	nt	nt
COc1ccc(NS(=O)(=O)c2ccc(C(=O)N(C)Cc3ccc(C)o3)cc2)cc1	nt	nt	i	nt	nt	nt	nt	nt
COC(=O)c1ccsc1NC(=O)c1cccc(OC)c1	-15	i	i	i	i	nt	nt	nt
Clc1ccc(-c2csc(N3CCN(c4ccccc4)CC3)n2)cc1	-8	i	i	i	i	nt	nt	nt
CS(=O)(=O)c1ccc2nc(NC(=O)CCNC(=O)c3ccc([N+](=O)[O-])cc3)sc2c1	nt	nt	i	nt	nt	nt	nt	nt
CSc1ccccc1NC(=O)c1ccc(CN2CCOCC2)cc1	-5	i	i	i	-11*	i	i	i
COc1ccccc1-n1c(-c2ccccc2)c[nH]c1=S	-12	i	i	i	i	nt	nt	nt
CC/C(=N\NC(=O)c1nnn(-c2nonc2N)c1-c1cccs1)c1ccccc1	4	i	i	i	i	nt	nt	nt
CN1c2ccccc2C2(C)CCCC3=Cc4cccc([N+](=O)[O-])c4OC312 (stereo not given)	-20	i	i	i	-10*	57%*	i	35%*
COc1ccc2[nH]c(C)c(CCN(Cc3cccs3)C(=S)Nc3cccc(F)c3)c2c1	-20	i	-12*	i	-14*	55%*	i	31%*
CCN1CCN(Cc2c(C(=O)N/N=C(\C)c3ccc(Cl)cc3)nnn2-c2nonc2N)CC1	-10	i	i	i	i	nt	nt	nt
Cn1nc(-c2ccc(N3CCCCC3)c(NC(=O)c3ccco3)c2)c2ccccc2c1=O	-13	i	i	i	-15*	73%*	i	36%*
CC(=O)Oc1ccc(C)cc1-n1nc2ccccc2n1	-16	i	i	i	i	nt	nt	nt
CC(C)(C)c1ccc(CN2N=C(/C=C/c3ccccc3)CCC2=O)cc1	-10	i	i	i	i	i	i	i
CCN(CC)CCN1C(=O)/C(=C\c2ccc(Cl)c([N+](=O)[O-])c2)SC1=Nc1ccc(OC)cc1	-19	i	i	i	i	nt	nt	nt
COc1ccccc1CNC(=O)COC(=O)c1ccc2c(=O)n3c(nc2c1)CCCCC3	nt	nt	i	nt	nt	nt	nt	nt
Cn1c(SCC(=O)NCC2CCCO2)nnc1-c1ccco1 (stereo not given)	nt	nt	i	nt	nt	nt	nt	nt
COc1ccc(-n2c(SCC(=O)Nc3ccc(Cl)cc3)nc(O)c(Cc3ccccc3)c2=O)cc1	2	i	i	i	i	i	i	i
Cn1cc2c(=O)n(/N=C/c3ccccc3)cnc2n1	-11	i	i	i	i	nt	nt	nt
COc1ccc(C2(c3ccc(OC)cc3)NC(=O)N(CC(=O)NCC(C)c3ccccc3)C2=O)cc1 (stereo not given)	nt	nt	i	nt	nt	nt	nt	nt
